Assay results reported in ChEMBL document CHEMBL1133647, “Discovery of a potent, highly selective, and orally efficacious small-molecule activator of the insulin receptor” (J Med Chem, 2000).
Active and inactive are the calls of the source. Unless noted, no cut-off for these calls is given here.

Legend:
[1] = molecular target: Epidermal growth factor receptor (Homo sapiens) (UniProt P00533); assay: Percent epidermal growth factor receptor (EGFR) activity at 30 uM; assay type: functional
How it was run: (§1)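 EGFR counterscreen: cell-based receptor activation assay run like the CHO IR assay (20 min compound exposure, lysate capture, radiometric kinase readout). Compound tested at 30 uM; result as % of control response to 100 nM EGF.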

[2] = molecular target: Insulin-like growth factor 1 receptor (Homo sapiens) (UniProt P08069); assay: Percent insulin like growth factor receptor(IGFIR) activity at 30 uM; assay type: functional
How it was run: (§2)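 IGFIR counterscreen: cell-based receptor activation assay run like the CHO IR assay (20 min compound exposure, lysate capture, radiometric kinase readout). Compound tested at 30 uM; result as % of control response to 100 nM IGFI.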

[3] = molecular target: Platelet-derived growth factor receptor beta (Homo sapiens) (UniProt P09619); assay: Percent platelet derived growth factor receptor (PDGFR) activity at 30 uM; assay type: functional
How it was run: (§3)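 PDGFR counterscreen: cell-based receptor activation assay run like the CHO IR assay (20 min compound exposure, lysate capture, radiometric kinase readout). Compound tested at 30 uM; result as % of control response to 100 nM PDGF.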

Insulin receptor [4] = molecular target: T1, Insulin receptor (Homo sapiens, UniProt P06213); assay: Activation of human insulin receptor tyrosine kinase (IRTK)
How it was run: (§4)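 CHO cells stably transfected with human insulin receptor, plated 150 000 cells/well for 24 h, serum-starved 2 h, then exposed to compound 20 min at 37 °C. Lysate IR captured on anti-IR antibody wells (16 h, 4 °C), kinase reaction 40 min at 25 °C, radioactivity on phosphocellulose filters. Activity as % of maximal response to 100 nM insulin.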

[5] = molecular target: Platelet-derived growth factor receptor beta (Homo sapiens) (UniProt P09619); assay: Percent platelet derived growth factor receptor (PDGFR) activity at 30 uM (NS = less than 5% activation); assay type: functional; how it was run: as §3
[6] = molecular target: Insulin-like growth factor 1 receptor (Homo sapiens) (UniProt P08069); assay: Percent insulin like growth factor receptor(IGFIR) activity at 30 uM (NS = less than 5% activation); assay type: functional; how it was run: as §2
[7] = molecular target: Epidermal growth factor receptor (Homo sapiens) (UniProt P00533); assay: Percent epidermal growth factor receptor (EGFR) activity at 30 uM (NS = less than 5% activation); assay type: functional; how it was run: as §1
Mus musculus [8] = assay: Percent reduction of blood glucose level in a dose-dependent manner at 10 mpk administered once daily for 8-14 days by gavage to ad libitum fed animals; assay type: functional
[9] = volume of distribution in preclinical species was measured after Intravenous administration at the given dose (0.05 mg/kg) in rat; assay type: ADME, organism-based; conditions: in vivo, read-out: Vdss
How it was run: (§5)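 Male rats, beagle dogs and rhesus monkeys dosed iv in ethanol/PEG400/water (1:3:6, v/v/v), n = 2. Plasma extracted and drug quantified by LC-MS/MS (LOQ = 8-100 ng/mL) against a dihydroxybenzoquinone internal standard.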

Mus musculus [10] = organism: Mus musculus; assay: Blood glucose level for the age- and sex-matched ob/+ lean mice; assay type: functional, organism-based
How it was run: (§6)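 Male ob/ob mice, 12 weeks old, with ob/+ lean controls, housed 7–9 per cage on chow and water ad libitum. Daily oral gavage of compound or vehicle (0.5% methylcellulose). Food was removed 0–6 h after dosing on days 1 and 2, then fed ad libitum. Blood glucose was taken before dosing and at 24 h after dosing, n = 10/group.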

[11] = terminal half life in preclinical species was measured after Intravenous administration at the given dose (0.01 mg/kg) in monkey; assay type: ADME, organism-based; conditions: simiiformes, in vivo; how it was run: as §5
Canis familiaris [12] = assay: plasma clearance in preclinical species was measured after Intravenous administration at the given dose (0.1 mg/kg) in dog; assay type: ADME, organism-based, Canis lupus familiaris; conditions: in vivo; how it was run: as §5
Mus musculus [13] = assay: Decrease in blood glucose concentration at 24 hr postdosing of 10 mpk; assay type: functional, organism-based; how it was run: as §6
[14] = maximum concentration in plasma in preclinical species was measured after oral administration at the given dose (0.5 mg/kg) in rat; assay type: ADME, organism-based; parameters: dose 0.5 mg/kg, route oral
How it was run: (§7)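 Male rats dosed orally at 0.5 mg/kg in ethanol/PEG400/water (1:3:6, v/v/v). Plasma extracted and drug measured by LC-MS/MS (LOQ = 8-100 ng/mL) with an internal standard; bioavailability relative to iv dosing.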

[15] = terminal half life in preclinical species was measured after Intravenous administration at the given dose (0.05 mg/kg) in rat; assay type: ADME, organism-based; conditions: in vivo; how it was run: as §5
[16] = Time taken for maximum concentration in preclinical species was measured after oral administration at the given dose (0.5 mg/kg) in rat; assay type: ADME, organism-based; conditions: in vivo; how it was run: as §7
Mus musculus [17] = assay: Percent reduction of blood glucose level in a dose-dependent manner at 0.1 mpk administered once daily for 8-14 days by gavage to ad libitum fed animals; assay type: functional
[18] = plasma clearance in preclinical species was measured after Intravenous administration at the given dose (0.01 mg/kg) in monkey; assay type: ADME, organism-based; conditions: simiiformes, in vivo; how it was run: as §5
[19] = bioavailability in preclinical species was measured after oral administration at the given dose (0.5 mg/kg) in dog; assay type: ADME, organism-based, Canis lupus familiaris; conditions: in vivo
How it was run: (§8)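 Beagle dogs or rhesus monkeys (male) dosed orally at 0.5 mg/kg as a 0.5% methylcellulose suspension with 0.02% sodium lauryl sulfate. Plasma extracted and drug measured by LC-MS/MS (LOQ = 8-100 ng/mL) with an internal standard; bioavailability relative to iv dosing.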

Canis familiaris [20] = assay: volume of distribution in preclinical species was measured after Intravenous administration at the given dose (0.1 mg/kg) in dog; assay type: ADME, organism-based, Canis lupus familiaris; conditions: in vivo; how it was run: as §5
[21] = plasma clearance in preclinical species was measured after Intravenous administration at the given dose (0.05 mg/kg) in rat; assay type: ADME, organism-based; conditions: read-out: Clp; how it was run: as §5
Canis familiaris [22] = assay: terminal half life in preclinical species was measured after Intravenous administration at the given dose (0.1 mg/kg) in dog; assay type: ADME, organism-based, Canis lupus familiaris; conditions: in vivo; how it was run: as §5
[23] = bioavailability in preclinical species was measured after oral administration at the given dose (0.5 mg/kg) in monkey; assay type: ADME, organism-based; conditions: primates, in vivo; how it was run: as §8
[24] = area under curve in preclinical species was measured after Intravenous administration at the given dose (0.01 mg/kg) in monkey; assay type: ADME, organism-based; conditions: simiiformes, in vivo; how it was run: as §5
[25] = maximum concentration in plasma in preclinical species was measured after oral administration at the given dose (0.5 mg/kg) in monkey; assay type: ADME, organism-based; parameters: dose 0.5 mg/kg, route oral; conditions: simiiformes; how it was run: as §8
[26] = area under curve in preclinical species was measured after oral administration at the given dose (0.5 mg/kg) in monkey; assay type: ADME, organism-based; conditions: simiiformes, in vivo; how it was run: as §8
Mus musculus [27] = assay: Blood glucose concentration at predosing of 10 mpk; assay type: functional, organism-based; how it was run: as §6
[28] = area under curve in preclinical species was measured after Intravenous administration at the given dose (0.1 mg/kg) in dog; assay type: ADME, organism-based, Canis lupus familiaris; conditions: in vivo; how it was run: as §5
[29] = area under curve in preclinical species was measured after oral administration at the given dose (0.5 mg/kg) in dog; assay type: ADME, organism-based, Canis lupus familiaris; conditions: in vivo; how it was run: as §8
[30] = bioavailability in preclinical species was measured after oral administration at the given dose (0.5 mg/kg) in rat; assay type: ADME, organism-based; conditions: in vivo; how it was run: as §7
[31] = volume of distribution in preclinical species was measured after Intravenous administration at the given dose (0.01 mg/kg) in monkey; assay type: ADME, organism-based; conditions: simiiformes, in vivo; how it was run: as §5
[32] = maximum concentration in plasma in preclinical species was measured after oral administration at the given dose (0.5 mg/kg) in dog; assay type: ADME, organism-based, Canis lupus familiaris; parameters: dose 0.5 mg/kg, route oral; how it was run: as §8
[33] = area under curve in preclinical species was measured after Intravenous administration at the given dose (0.05 mg/kg) in rat; assay type: ADME, organism-based; conditions: in vivo; how it was run: as §5
[34] = Time taken for maximum concentration in preclinical species was measured after oral administration at the given dose (0.5 mg/kg) in dog; assay type: ADME, organism-based, Canis lupus familiaris; conditions: in vivo; how it was run: as §8
[35] = Time taken for maximum concentration in preclinical species was measured after oral administration at the given dose (0.5 mg/kg) in monkey; assay type: ADME, organism-based; conditions: simiiformes, in vivo; how it was run: as §8
Mus musculus [36] = assay: Percent reduction of blood glucose level in a dose-dependent manner at 1 mpk administered once daily for 8-14 days by gavage to ad libitum fed animals; assay type: functional
Insulin receptor [37] = molecular target: T1, Insulin receptor; assay: Activation of human insulin receptor tyrosine kinase (NA = inactive up to 100 uM); how it was run: as §4
[38] = molecular target: Insulin-like growth factor 1 receptor (Homo sapiens) (UniProt P08069); assay: Percent insulin like growth factor receptor(IGFIR) activity at 30 uM ( NS = less than 5% activation); assay type: functional; how it was run: as §2

Platelet-derived growth factor receptor beta (Homo sapiens), sequence (P09619 whole entry): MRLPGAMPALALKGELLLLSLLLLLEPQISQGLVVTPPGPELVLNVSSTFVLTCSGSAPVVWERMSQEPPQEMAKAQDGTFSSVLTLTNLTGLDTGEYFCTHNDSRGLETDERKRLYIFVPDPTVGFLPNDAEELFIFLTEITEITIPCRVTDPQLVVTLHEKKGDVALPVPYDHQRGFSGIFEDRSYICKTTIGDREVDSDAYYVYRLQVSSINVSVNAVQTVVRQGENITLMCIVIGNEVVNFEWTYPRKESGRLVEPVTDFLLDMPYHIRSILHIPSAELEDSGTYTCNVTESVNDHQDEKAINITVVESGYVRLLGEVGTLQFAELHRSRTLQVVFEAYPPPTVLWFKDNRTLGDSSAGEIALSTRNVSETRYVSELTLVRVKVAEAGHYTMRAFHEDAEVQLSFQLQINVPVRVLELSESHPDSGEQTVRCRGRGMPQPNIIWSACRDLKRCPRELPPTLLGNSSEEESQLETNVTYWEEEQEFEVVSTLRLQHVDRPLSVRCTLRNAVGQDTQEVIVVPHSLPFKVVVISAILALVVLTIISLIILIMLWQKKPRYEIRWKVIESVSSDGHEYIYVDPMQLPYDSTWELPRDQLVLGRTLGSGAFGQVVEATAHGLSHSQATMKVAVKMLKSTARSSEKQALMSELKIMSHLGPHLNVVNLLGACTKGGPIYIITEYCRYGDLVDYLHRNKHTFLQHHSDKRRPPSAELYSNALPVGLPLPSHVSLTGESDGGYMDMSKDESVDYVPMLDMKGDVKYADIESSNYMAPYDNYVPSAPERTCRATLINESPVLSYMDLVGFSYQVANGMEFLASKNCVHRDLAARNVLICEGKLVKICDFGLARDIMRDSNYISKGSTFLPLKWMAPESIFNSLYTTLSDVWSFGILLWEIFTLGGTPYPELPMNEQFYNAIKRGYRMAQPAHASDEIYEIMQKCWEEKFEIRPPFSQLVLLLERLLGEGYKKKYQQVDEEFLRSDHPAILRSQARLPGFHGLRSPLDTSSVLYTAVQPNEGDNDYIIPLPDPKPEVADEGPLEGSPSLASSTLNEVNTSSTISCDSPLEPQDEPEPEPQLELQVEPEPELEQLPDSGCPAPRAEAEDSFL
T1 sequence (P06213 28-758 limits assumed): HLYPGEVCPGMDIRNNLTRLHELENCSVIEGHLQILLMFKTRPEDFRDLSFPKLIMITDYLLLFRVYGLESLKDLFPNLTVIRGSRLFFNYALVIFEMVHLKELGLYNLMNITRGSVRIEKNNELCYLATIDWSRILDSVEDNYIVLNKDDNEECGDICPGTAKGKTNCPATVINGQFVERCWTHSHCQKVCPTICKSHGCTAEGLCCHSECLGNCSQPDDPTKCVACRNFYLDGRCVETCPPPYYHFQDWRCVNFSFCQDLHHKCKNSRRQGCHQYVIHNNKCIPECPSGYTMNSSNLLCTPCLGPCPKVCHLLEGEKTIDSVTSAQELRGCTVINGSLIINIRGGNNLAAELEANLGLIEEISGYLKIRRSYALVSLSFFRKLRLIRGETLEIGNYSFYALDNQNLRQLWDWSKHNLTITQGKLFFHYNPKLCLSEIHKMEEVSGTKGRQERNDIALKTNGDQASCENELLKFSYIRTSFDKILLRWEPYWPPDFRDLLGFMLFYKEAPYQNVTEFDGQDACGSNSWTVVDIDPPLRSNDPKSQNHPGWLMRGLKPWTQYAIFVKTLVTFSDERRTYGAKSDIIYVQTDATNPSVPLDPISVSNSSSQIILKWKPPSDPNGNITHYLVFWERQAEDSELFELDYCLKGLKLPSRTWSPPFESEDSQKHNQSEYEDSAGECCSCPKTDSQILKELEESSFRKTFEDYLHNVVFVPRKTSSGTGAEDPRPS
T1 sequence (P06213 763-1382 limits assumed): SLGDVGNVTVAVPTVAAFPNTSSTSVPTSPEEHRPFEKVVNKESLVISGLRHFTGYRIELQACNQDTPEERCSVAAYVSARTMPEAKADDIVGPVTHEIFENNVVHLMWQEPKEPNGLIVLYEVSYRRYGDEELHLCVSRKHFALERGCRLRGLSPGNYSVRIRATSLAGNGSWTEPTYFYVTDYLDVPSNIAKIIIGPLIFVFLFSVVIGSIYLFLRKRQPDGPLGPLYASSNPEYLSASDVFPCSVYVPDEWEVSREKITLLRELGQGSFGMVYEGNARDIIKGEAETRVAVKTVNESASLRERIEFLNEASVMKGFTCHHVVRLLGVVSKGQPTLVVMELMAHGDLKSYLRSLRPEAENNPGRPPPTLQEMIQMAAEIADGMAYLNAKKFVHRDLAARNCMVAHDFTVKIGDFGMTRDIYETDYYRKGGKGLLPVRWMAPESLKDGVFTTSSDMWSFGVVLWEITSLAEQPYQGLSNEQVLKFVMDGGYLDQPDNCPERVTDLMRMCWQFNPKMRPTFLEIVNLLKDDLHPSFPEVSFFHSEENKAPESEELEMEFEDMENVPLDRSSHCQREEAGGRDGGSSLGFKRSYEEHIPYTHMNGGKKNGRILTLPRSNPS
Epidermal growth factor receptor (Homo sapiens), sequence (P00533 whole entry): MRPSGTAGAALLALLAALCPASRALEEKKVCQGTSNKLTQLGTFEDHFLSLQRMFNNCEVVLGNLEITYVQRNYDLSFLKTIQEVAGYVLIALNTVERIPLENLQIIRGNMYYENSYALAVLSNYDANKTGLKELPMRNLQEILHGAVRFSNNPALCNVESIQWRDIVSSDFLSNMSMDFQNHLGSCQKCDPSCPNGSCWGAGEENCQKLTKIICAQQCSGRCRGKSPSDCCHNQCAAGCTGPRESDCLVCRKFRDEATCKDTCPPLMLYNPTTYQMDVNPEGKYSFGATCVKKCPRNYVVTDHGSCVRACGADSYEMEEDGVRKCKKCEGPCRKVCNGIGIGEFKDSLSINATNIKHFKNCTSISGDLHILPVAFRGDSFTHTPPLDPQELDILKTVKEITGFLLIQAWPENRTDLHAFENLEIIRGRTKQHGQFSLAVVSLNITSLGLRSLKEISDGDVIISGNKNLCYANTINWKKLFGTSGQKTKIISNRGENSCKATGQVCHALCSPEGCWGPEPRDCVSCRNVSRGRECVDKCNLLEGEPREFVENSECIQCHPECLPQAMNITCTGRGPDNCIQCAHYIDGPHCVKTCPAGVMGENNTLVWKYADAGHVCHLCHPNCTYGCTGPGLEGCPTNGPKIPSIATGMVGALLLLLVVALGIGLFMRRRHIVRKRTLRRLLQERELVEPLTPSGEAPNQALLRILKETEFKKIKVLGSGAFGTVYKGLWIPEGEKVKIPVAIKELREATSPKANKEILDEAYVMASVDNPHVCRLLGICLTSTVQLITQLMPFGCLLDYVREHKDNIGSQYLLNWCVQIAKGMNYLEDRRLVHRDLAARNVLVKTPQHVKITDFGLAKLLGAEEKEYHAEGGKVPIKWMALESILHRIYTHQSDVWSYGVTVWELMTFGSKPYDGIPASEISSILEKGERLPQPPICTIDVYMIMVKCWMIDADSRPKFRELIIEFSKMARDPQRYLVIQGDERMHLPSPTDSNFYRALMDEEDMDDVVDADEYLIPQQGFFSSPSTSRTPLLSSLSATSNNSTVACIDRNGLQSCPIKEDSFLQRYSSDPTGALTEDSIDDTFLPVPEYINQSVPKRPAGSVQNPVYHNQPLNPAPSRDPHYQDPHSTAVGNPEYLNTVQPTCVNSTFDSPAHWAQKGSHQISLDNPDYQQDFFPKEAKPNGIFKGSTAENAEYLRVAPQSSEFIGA
Insulin-like growth factor 1 receptor (Homo sapiens), sequence (P08069 31-736 limits assumed): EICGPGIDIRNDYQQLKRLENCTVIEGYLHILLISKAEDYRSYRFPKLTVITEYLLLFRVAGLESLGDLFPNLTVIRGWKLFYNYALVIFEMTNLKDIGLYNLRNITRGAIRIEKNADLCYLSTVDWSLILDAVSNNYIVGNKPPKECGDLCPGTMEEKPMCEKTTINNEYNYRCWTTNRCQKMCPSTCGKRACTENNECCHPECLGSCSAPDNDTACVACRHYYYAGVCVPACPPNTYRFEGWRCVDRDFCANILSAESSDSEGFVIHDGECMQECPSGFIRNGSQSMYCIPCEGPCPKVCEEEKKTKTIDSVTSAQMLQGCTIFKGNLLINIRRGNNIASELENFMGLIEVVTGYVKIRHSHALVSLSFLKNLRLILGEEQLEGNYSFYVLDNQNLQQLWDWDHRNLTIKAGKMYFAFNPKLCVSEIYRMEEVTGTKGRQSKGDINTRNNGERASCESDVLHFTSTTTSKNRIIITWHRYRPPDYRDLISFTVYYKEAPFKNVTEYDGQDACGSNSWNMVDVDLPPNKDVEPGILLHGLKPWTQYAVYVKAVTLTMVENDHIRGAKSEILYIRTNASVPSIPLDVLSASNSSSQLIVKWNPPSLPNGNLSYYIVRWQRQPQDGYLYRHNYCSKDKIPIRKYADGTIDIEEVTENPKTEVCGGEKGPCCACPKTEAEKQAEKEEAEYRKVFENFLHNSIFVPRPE
Insulin-like growth factor 1 receptor (Homo sapiens), sequence (P08069 741-1367 limits assumed): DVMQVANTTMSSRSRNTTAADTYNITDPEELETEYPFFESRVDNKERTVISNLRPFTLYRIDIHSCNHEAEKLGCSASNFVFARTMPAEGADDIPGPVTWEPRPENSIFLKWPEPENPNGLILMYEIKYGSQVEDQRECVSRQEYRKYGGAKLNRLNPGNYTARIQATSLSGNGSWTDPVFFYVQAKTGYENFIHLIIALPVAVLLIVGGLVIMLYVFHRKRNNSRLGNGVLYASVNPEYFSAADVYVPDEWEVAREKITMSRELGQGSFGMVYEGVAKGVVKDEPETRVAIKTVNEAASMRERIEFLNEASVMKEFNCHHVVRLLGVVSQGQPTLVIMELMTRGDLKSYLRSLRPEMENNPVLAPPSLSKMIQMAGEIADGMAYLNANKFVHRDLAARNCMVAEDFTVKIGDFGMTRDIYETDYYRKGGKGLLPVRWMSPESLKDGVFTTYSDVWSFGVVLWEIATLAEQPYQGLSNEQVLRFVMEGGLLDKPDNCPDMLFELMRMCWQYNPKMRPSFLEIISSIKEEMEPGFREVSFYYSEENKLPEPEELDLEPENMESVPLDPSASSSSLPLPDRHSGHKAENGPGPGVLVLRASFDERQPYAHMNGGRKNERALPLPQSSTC

C=CC(C)(C)c1[nH]c2ccccc2c1C1=C(O)C(O)=C(c2c[nH]c3c(CC=C(C)C)cccc23)C(=O)C1=O
Activation [1]: 15% | Activation [2]: 38% | Activation [3]: 6% | EC50 (Insulin receptor [4]): 5 µM

O=C1C(O)=C(c2csc3ccccc23)C(=O)C(O)=C1c1ccccc1
Activation [5]: inactive | Activation [6]: inactive | Activation [7]: inactive | EC50 (Insulin receptor [4]): 1 µM

Cc1cccc2c(C3=C(O)C(O)=C(c4c[nH]c5ccccc45)C(=O)C3=O)c[nH]c12
Activation [1]: 25% | Activation [2]: 32% | EC50 (Insulin receptor [4]): 7 µM

O=C1C(O)=C(c2c[nH]c3ccccc23)C(=O)C(O)=C1c1ccccc1
Activation [5]: inactive | Activation [1]: 20% | Activation [2]: 41% | EC50 (Insulin receptor [4]): 0.3 µM

Cn1cc(C2=C(O)C(O)=C(c3ccccc3)C(=O)C2=O)c2ccccc21
Reduction (Mus musculus [8]): 84% | Vd [9]: 0.1 L/kg | Activation [5]: inactive | Concentration (Mus musculus [10]): 143 mg/dL | Activation [6]: inactive | T1/2 [11]: 66 h | Clp (Canis familiaris [12]): 1.14 mL/h/kg | Concentration (Mus musculus [13]): 150 mg/dL | Cmax [14]: 4880 ng/mL | half-life [15]: 32 h | Tmax [16]: 10 h | Reduction (Mus musculus [17]): 29% | Clp [18]: 1.2 mL/h/kg | bioavailability [19]: 59.2% | Vdss (Canis familiaris [20]): 0.56 L/kg | clearance [21]: 2.28 mL/h/kg | T1/2 (Canis familiaris [22]): 93.5 h | bioavailability [23]: 66.5% | AUC [24]: 8370 ng·h/mL | Cmax [25]: 7590 ng/mL | AUC [26]: 278000 ng·h/mL | Concentration (Mus musculus [27]): 233 mg/dL | Activation [7]: inactive | AUC [28]: 89800 ng·h/mL | AUC [29]: 266000 ng·h/mL | bioavailability [30]: 79.3% | Vdss [31]: 0.31 L/kg | Cmax [32]: 5270 ng/mL | AUC [33]: 21800 ng·h/mL | Tmax [34]: 2.5 h | Tmax [35]: 8 h | Reduction (Mus musculus [36]): 47% | EC50 (Insulin receptor [4]): 0.3 µM

COc1ccc(C2=C(O)C(O)=C(c3ccccc3)C(=O)C2=O)cc1
Activation [5]: inactive | EC50 (Insulin receptor [37]): Not Active | Activation [38]: inactive | Activation [7]: inactive

O=C1C(O)=C(c2cccc3ccccc23)C(=O)C(O)=C1c1ccccc1
Activation [5]: inactive | Activation [6]: inactive | EC50 (Insulin receptor [4]): 6 µM

O=C1C(O)=C(c2coc3ccccc23)C(=O)C(O)=C1c1ccccc1
Activation [5]: inactive | Activation [6]: inactive | Activation [7]: inactive | EC50 (Insulin receptor [4]): 1.5 µM

O=C1C(O)=C(c2ccc3ccccc3c2)C(=O)C(O)=C1c1ccccc1
Activation [5]: inactive | Activation [6]: inactive | EC50 (Insulin receptor [4]): 30 µM
